Screening results from PubChem BioAssay.
Diaphorase act: compounds boosting diaphorase resazurin reduction – biochemical, uHTS, resorufin fluorescence, counter-screen for diaphorase-coupled primary assays, primary screen; activation factor at 20 µM; Diaphorase/resazurin coupled assay, 16 min; stronger effect = higher value; 1 = vehicle wells, 0 = NADH-free wells; actives 0.005% (n = 190,000); AID 1229, 2008;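 active means diaphorase activity raised at least twofold by the compound at 20 µM; inactive means activation factor below 2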
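Material: Purified diaphorase enzyme from Clostridium kluyveri | Buffer or medium: 50 mM HEPES pH 7.4 with 4.542 mM MgCl2, 0.005% Tween 20 | Times: 16 min enzyme reaction, ambient temperature | Signal: Red resorufin fluorescence at 544/590 nm excitation/emission | Measure: Increased resorufin signal from activators or reducing compounds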
Diaphorase inh: diaphorase inhibitors and chemical oxidizers, primary screen, counter-screen for diaphorase-coupled primary assays, biochemical, uHTS, resorufin fluorescence. diaphorase resazurin-to-resorufin fluorescence, NADH, 16 min; bacterial (C. kluyveri) enzyme, not human. inhibition, % at 20 µM. actives 0.69% (n = 190,000);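 active means primary screen inhibition at 20 µM above a set limit, cut at about 50% in these data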
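System: Diaphorase enzyme from Clostridium kluyveri | Amount: Enzyme working solution with 0.14 U/mL diaphorase | Benchmarks: No-NADH positive control and DMSO neutral control | Signal: Fluorescence of resorufin formed from resazurin, Ex 544/Em 590 nm | Schedule: 16-min room-temperature incubation before reading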
G6PDH counter: L. mesenteroides G6PDH inhibitors, counter-screen for G6PDH-coupled screening assays, biochemical, Leuconostoc mesenteroides enzyme; glucose-6-phosphate dehydrogenase [Leuconostoc mesenteroides]; Purified L. mesenteroides G6PDH, diaphorase/resazurin coupled fluorescence, 45 min; actives 0.12% (n = 200,000); inhibition, % at 5 µM
WT yeast gro inh: growth inhibition of WT strain, primary screen, mitochondrial fusion inhibitor project, WT and mutant strains, chemical genetic; mitochondrial fusion phenotypic screen; inhibition, % at 10 µM; actives 2.1% (n = 190,000); AID 1362, 2008; in the data active means inhibition above about 58%; tested in S. cerevisiae
Lmaj promast: Leishmania major promastigote growth inhibition, primary screen; Leishmania major promastigotes, resazurin fluorescence viability; inhibition, % at 10 µM; actives 9% (n = 200,000);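 further: promastigotes grown with compound for 44 hours at 28 °C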
Each line names hits and unclear results; the compound was inactive in the other large screens. Compounds with a hit are over-represented: about 11% of the library has one in this group of screens. Unless noted, no stated cut-off is given here; in the data, active means inhibition above about 50%; inactive means the rest.

CC(C)CNC(=O)c1ccc(NC(=O)c2cccs2)cc1	Lmaj promast 52.4
O=C(Cc1ccccc1)Nc1ccccc1C(=O)Nc1ccccc1	Lmaj promast 65
CN1c2ccccc2Oc2nnc(Cl)cc21	none
COc1cc2c(cc1NC(=O)c1cccc(S(=O)(=O)N(C)C)c1)oc1ccccc12	none
Cc1c(CCOC(=O)C23CC4CC(CC(C)(C4)C2)C3)sc[n+]1Cc1ccccc1	Lmaj promast 100.2
COC(=O)c1ccc(C)c(NS(=O)(=O)c2ccc(OC)cc2)c1	none
O=C(Nc1ccccc1)c1cc(-c2ccccc2Cl)no1	none
COC(=O)c1cccc(NC(=O)CCCOc2cccc(C)c2)c1	none
CN(C)CCN(Cc1cc2cc3c(cc2[nH]c1=O)OCCO3)C(=S)NCC1CCCO1 (stereo not drawn)	Diaphorase inh 50
CC1CCCCN1CC(=O)Nc1ccccc1Sc1ccccc1 (stereo not drawn)	none
COC(=O)c1ccccc1NC(=O)c1cnn2cccnc12	none
COc1ccc(C(=O)N/C(=C/c2cccs2)c2nc3ccccc3[nH]2)cc1OC	none
O=C(NCCCN1CCCCCC1)c1ccc2c(Cl)c3c(nc2c1)CCCC3	Lmaj promast 73.0
COc1ccc(CCn2cc(C#N)c(=O)[nH]c2=O)cc1OC	none
COC(=O)COC(=O)c1ccccc1NC(=O)c1ccccc1	WT yeast gro inh 71
CC1Cc2ccccc2N1c1ncnc2c1nnn2Cc1ccccc1 (stereo not drawn)	WT yeast gro inh 65
COc1ccc(C(=O)N(Cc2ccco2)C(C(=O)NC2CCCC2)c2ccc(O)cc2)cc1OC (stereo not drawn)	none
CC(C)(C)NCc1cc(Br)ccc1OCc1cccs1	none
Cc1ccc(CNC(=O)CN2CCC(C(N)=O)CC2)cc1	none
COCCOCC(O)CN1CCN(c2ccccc2)CC1 (stereo not drawn)	none
COc1c(C)cccc1C(=O)Nc1ccc(CN2CCOCC2)cc1	Lmaj promast 98
COC(=O)CN1C(=S)N(c2ccc(OC)cc2)C(=O)/C1=C/c1ccc(OC)cc1	Lmaj promast 53.8 (no result: Diaphorase act, Diaphorase inh)
CC(=O)c1cccc(CN2CCN(Cc3ccccc3)C(CCO)C2)c1 (stereo not drawn)	none
Cc1noc(C)c1COC(=O)C1(c2cccc(F)c2)CCCC1	none
CC(C)C(=O)NNS(=O)(=O)c1ccccc1[N+](=O)[O-]	Lmaj promast 54.0
COc1cc(NC(=O)CSc2nnc(NC(C)C)s2)cc(OC)c1OC	none
CC(=O)n1cc([C@H]2C=C(C(=O)Nc3ccccc3)O[C@@H](OCCCCO)C2)c2ccccc21	Lmaj promast 54
Cn1c(Cc2cccc3ccccc23)nnc1SCC(=O)N1CCN(c2ccccc2)CC1	Lmaj promast 58
Nc1nc(CN2CCN(c3ccccc3)CC2)nc(N2CCCc3ccccc32)n1	none
Cc1ccc(NC(=O)CCn2c(=O)oc3ccccc32)cc1	none
COc1ccc(C(=O)NCS(=O)(=O)c2ccc(C)cc2)cc1	none
COc1cccc(NC(=S)N2CCCC2)c1	Lmaj promast 76
C/C(CC(=O)Nc1ccc(N(C)C)cc1)=N\NC(=O)Cc1csc(N)n1	Lmaj promast 75
CCCCN(C)C(=O)C1CCN(Cc2ccc(OCc3ccccc3)cc2)CC1	Lmaj promast 61
COC(=O)c1ccc(C)c(NS(=O)(=O)c2ccc3c(c2)OCCO3)c1	Lmaj promast 100
O=C(NCc1ccccc1)c1ccc(-c2ccccc2C(F)(F)F)o1	WT yeast gro inh 58.0
O=C(CSc1nnc(-c2ccncc2)n1-c1ccc(Cl)cc1)NCc1cccs1	none
CCOC(=O)Cc1csc2nc3sc(C)c(C)c3c(=O)n12	none
O=C(Nc1cccc(Cl)c1)c1cccc(Oc2ccc([N+](=O)[O-])cc2Cl)c1	Lmaj promast 98
COc1ccc(NC(=O)CSc2nnnn2C)cc1	none
O=[N+]([O-])c1ccc(/C=N/Nc2nc(N3CCCCCC3)nc(N3CCCCCC3)n2)o1	WT yeast gro inh 63, Lmaj promast 100
Cc1ccc(S(=O)(=O)Oc2cccc(/C=N/n3cnnc3)c2)cc1	Lmaj promast 67
COc1ccc2nc3cccc(OC)c3nc2c1	G6PDH counter 51.3
COC(=O)[C@H](C)NC(=O)Nc1cc(Cl)ccc1C	none
Cc1ccc(-n2c(NN)nc3ccccc3c2=O)c(C)c1	none
CC1CN(S(=O)(=O)c2ccc(C(=O)Nc3nnc(-c4ccc5c(c4)CCCC5)o3)cc2)CC(C)O1 (stereo not drawn)	Lmaj promast 99
O=C(/C=C/c1ccccc1)NC1CC2CCC1C2 (stereo not drawn)	Lmaj promast 53
COc1ccc(Cn2c(N)c(C#N)c3nc4ccccc4nc32)cc1	none
CCC(CC)C(=O)N(CCc1ccc(OC)cc1)Cc1nc2ccccc2c(=O)[nH]1	Lmaj promast 100
CCOc1ccc2[nH]c(=O)c(CN(Cc3cccs3)Cc3nnnn3C(C)(C)CC)cc2c1	Lmaj promast 59
CCNc1nc(NCC)n2c(SCC(=O)Nc3ccccc3[N+](=O)[O-])nnc2n1	none
COc1ccc(-n2cccc2/C=C2\C(=N)N3N=C(c4ccco4)SC3=NC2=O)cc1	Diaphorase inh 74
CN(C)c1nc(NCc2ccccc2)nc(N/N=C/c2ccc(Cl)cc2Cl)n1	none
O=C(Nc1ccccc1)c1ccc2nc(-c3ccco3)c(-c3ccco3)nc2c1	Diaphorase inh 79.3
Cc1ccc(C)c(NS(=O)(=O)c2ccc3c(c2)Cc2cc(S(=O)(=O)Nc4cc(C)ccc4C)ccc2-3)c1	none
CSc1ccc(CN2CCC(O)CC2)cc1	Lmaj promast 81 (no result: Diaphorase act, Diaphorase inh, G6PDH counter)
C#CC(=O)N(c1cc(OC)ccc1OC)C(C(=O)NC1CCCC1)c1cccs1 (stereo not drawn)	Lmaj promast 101
Nc1nn2c(-c3ccccc3)cc(=O)[nH]c2c1N=Nc1ccc(O)cc1	Diaphorase inh 54.4
O=C(Nc1cccnc1)c1ccc(Oc2ccccc2)cc1	Lmaj promast 89.7
CCOc1cc(CN2CCN(C(=O)c3ccco3)CC2)ccc1OC	none
CCN1CCN(C(c2nnnn2Cc2ccc3c(c2)OCO3)C(C)C)CC1 (stereo not drawn)	none
CCCCNC(=O)C(=O)NC(C)CCc1ccccc1 (stereo not drawn)	none
C/C(=N/OCO/N=C(/C)c1ccc(F)cc1)c1ccc(F)cc1	none
COc1cccc(-c2csc(N3CCN(C(=O)Nc4ccc(Cl)cc4)CC3)n2)c1	WT yeast gro inh 67
Cc1ccc(N2C(N)=C(C#N)C(c3ccsc3)C3=C2CC(C)(C)CC3=O)cc1 (stereo not drawn)	Lmaj promast 73
COc1cc(NC(=O)c2cccs2)c(C(=O)OCC(=O)c2cc(C)n(-c3ccc(F)cc3)c2C)cc1OC	Lmaj promast 90
COc1ccc(NC(=O)CSc2ccc3c(c2)OCCO3)cc1OC	WT yeast gro inh 86
CCN(CC)CCNCc1ccc(-c2ccc(Cl)cc2)o1	Lmaj promast 91
